In general, IC50 refers to the concentration at which inhibition is half-maximal.

This is an account of results in ChEMBL document CHEMBL1126823, “Benextramine-neuropeptide Y receptor interactions: contribution of the benzylic moieties to [3H]neuropeptide Y displacement activity” (J Med Chem, 1993).

A value given as a limit tells only on which side of the number the result lay.

Test [1] in a line: Binding affinity against rat NPY receptor by using [3H]NPY as radioligand. The gist of the method: (§1)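 Male Sprague-Dawley rat (250-300 g) brain membrane homogenate (1.2-1.6 mg protein/mL) incubated with 1.0 nM [3H]NPY and analog 10^-3 to 10^-7 M in Krebs-Ringer bicarbonate/50 mM phosphate, 0.1% BSA, 0.05% bacitracin, pH 7.4, 90 min at 25 °C. Nonspecific binding defined with 1 µM NPY. Filtration onto PEI-treated glass-fiber filters, scintillation counting. IC50 from competitive binding isotherm fit.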

The nature of test [2]: Relative potency of compound at alpha-adrenoceptor to that of benextramine was measured by ability to antagonize the effect of epinephrine on the contractions of the electrically stimulated rat vas deferens. In kind it is tissue-based.
The species entered for the next test is Rattus norvegicus. In words: Displacement of [3H]NPY from rat brain NPY receptor compared to benextramine. The gist of the method:
as §1
In general terms: Displacement assays read how much labelled ligand stays bound in the presence of the test substance.

With `Oc1ccccc1CNCCCCCCNCCSSCCNCCCCCCNCc1ccccc1O`, the IC50 in test [1] came to 50.6 µM. The Relative activity in test [2] worked out at 0.36; in the test listed under Rattus norvegicus it was 1.1.

For `COc1cccc(CNCCCCCCNCCSSCCNCCCCCCNCc2cccc(OC)c2)c1`, the IC50 in test [1] was 21.5 µM. For the same compound, the Relative activity in test [2] came out at 0.72; in the test filed under Rattus norvegicus, 2.7.

For `Clc1ccccc1CNCCCCCCNCCSSCCNCCCCCCNCc1ccccc1Cl`, the IC50 in test [1] came to 79.9 µM. The Relative activity in test [2] is 0.44; in the test filed under Rattus norvegicus, 0.7.

In test [1], `c1ccc2cc(CNCCCCCCNCCSSCCNCCCCCCNCc3ccc4ccccc4c3)ccc2c1` gave an IC50 of 31.3 µM. Further, the Relative activity in test [2] worked out at 0.27; in the test filed under Rattus norvegicus it was 1.8.

In test [1], `Oc1ccc(CNCCCCCCNCCSSCCNCCCCCCNCc2ccc(O)cc2)cc1` yielded an IC50 of 162 µM. For the same compound, the Relative activity in test [2] is 0.14; in the test listed under Rattus norvegicus, 0.4.

Regarding `c1ccc(CNCCCCCCNCCSSCCNCCCCCCNCc2ccccc2)cc1`, in test [1], the IC50 amounted to 191 µM. For the same compound, the Relative activity in test [2] stood at 0.9; in the test filed under Rattus norvegicus it was 0.3.

In test [1], `Clc1cccc(CNCCCCCCNCCSSCCNCCCCCCNCc2cccc(Cl)c2)c1` gave an IC50 of 46.7 µM. The Relative activity in test [2] was 0.46; in the test listed under Rattus norvegicus it was 1.2.

For `Clc1ccc(CNCCCCCCNCCSSCCNCCCCCCNCc2ccc(Cl)cc2)cc1`, the IC50 in test [1] is 37.8 µM. Further, the Relative activity in test [2] worked out at 0.5; in the test filed under Rattus norvegicus, 1.5.

As to `COc1ccc(CNCCCCCCNCCSSCCNCCCCCCNCc2ccc(OC)cc2)cc1`, the IC50 in test [1] came to 44.1 µM. For the same compound, the Relative activity worked out at 0.81 in test [2] and 1.3 in the test filed under Rattus norvegicus.

Turning to `NCCCCCCNCCSSCCNCCCCCCN`, the IC50 in test [1] was above 1400 µM. For the same compound, the Relative activity in test [2] is 0.27; in the test listed under Rattus norvegicus, below 0.04.

As to `Oc1cccc(CNCCCCCCNCCSSCCNCCCCCCNCc2cccc(O)c2)c1`, in test [1], the IC50 is 20.3 µM. The Relative activity in test [2] amounted to 0.24; in the test filed under Rattus norvegicus, 2.8.

With `COc1ccccc1CNCCCCCCNCCSSCCNCCCCCCNCc1ccccc1OC` [BENEXTRAMINE], the IC50 in test [1] is 57.6 µM. The Relative activity (in test [2]; in the test listed under Rattus norvegicus) was 1 throughout.
